Test [1] addresses T1, Fe(3+)-pyochelin receptor (Pseudomonas aeruginosa (strain ATCC 15692 / PAO1 / 1C / PRS 101 / LMG12228), UniProt P42512).
T1 sequence (P42512 whole entry): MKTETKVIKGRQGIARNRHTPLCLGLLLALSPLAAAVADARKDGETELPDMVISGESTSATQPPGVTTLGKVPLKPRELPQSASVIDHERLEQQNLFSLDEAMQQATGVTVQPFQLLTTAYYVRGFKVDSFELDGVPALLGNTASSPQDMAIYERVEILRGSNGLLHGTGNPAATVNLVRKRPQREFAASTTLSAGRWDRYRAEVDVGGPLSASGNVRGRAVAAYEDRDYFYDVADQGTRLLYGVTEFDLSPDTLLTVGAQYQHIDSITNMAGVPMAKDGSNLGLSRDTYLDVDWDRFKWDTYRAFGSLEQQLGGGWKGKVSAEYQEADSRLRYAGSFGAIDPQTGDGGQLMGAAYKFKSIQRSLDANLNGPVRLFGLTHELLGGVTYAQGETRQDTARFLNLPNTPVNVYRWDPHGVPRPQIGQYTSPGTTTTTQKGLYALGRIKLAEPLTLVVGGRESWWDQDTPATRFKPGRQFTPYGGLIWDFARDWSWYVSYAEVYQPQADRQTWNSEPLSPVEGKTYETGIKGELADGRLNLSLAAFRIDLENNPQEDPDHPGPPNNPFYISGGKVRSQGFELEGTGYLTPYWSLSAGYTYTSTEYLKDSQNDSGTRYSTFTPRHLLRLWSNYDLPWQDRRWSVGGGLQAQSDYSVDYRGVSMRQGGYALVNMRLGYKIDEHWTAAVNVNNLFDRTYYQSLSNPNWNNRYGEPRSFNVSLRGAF
Put plainly: Displacement of Pch-55Fe(III) from Pseudomonas aeruginosa PAD07 FptA after 1 hr in presence of CCCP. In a few lines:
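PAD07 P. aeruginosa (mutant lacking pyochelin and pyoverdine), OD600 0.3, held 1 h at 0 °C in 50 mM Tris–HCl pH 8.0 with 200 µM CCCP to block uptake. Tracer 1 nM Pch-55Fe(III) competed by the Fe(III)-loaded compounds over […] range. Inhibition constant (Ki) derived from the competition.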

A further test relates to Pseudomonas aeruginosa. Put plainly: Induction of iron uptake in Pseudomonas aeruginosa PAD07 at 100 nM. It is filed as functional, organism-based. The essentials:
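PAD07 P. aeruginosa cells lacking endogenous siderophores, OD600 1, incubated at 37 °C with 100 nM of the 55Fe(III)-loaded compound. Aliquots taken at several times were centrifuged, and cell-pellet 55Fe was measured as iron transported. Repeated with the protonophore CCCP at 0 °C to check TonB-dependent uptake versus passive diffusion.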

Active and inactive are the calls of the source. The calls are words filed in the database; no cut-off is given here.

`COc1ccccc1-c1nc(C2SC[C@@H](C(=O)O)N2C)cs1` (mixture of isomers): the Ki (in general, the equilibrium dissociation constant of an inhibitor or competing ligand from its target) in test [1] is recorded as “Not Active”. Moreover, in the test on Pseudomonas aeruginosa, the result was inactive.

In the case of `COc1cc(O)ccc1-c1nc(C2SC[C@@H](C(=O)O)N2C)cs1` (mixture of isomers), the Ki entry in test [1] is listed as “Not Active”. Further, the result in the test with Pseudomonas aeruginosa was inactive.

On to `COc1ccc(N)cc1-c1nc(C2SC[C@@H](C(=O)O)N2C)cs1` (mixture of isomers), for which the inhibitory constant (Ki) in test [1] (read-out: Ki) was 460 nM. The outcome in the test on Pseudomonas aeruginosa was inactive.

As for `CN1[C@@H](c2csc(-c3ccccc3O)n2)SC[C@H]1C(=O)O`, the Ki in test [1] (read-out: Ki) was determined as 9.8 nM. For the same compound, the result in the test with Pseudomonas aeruginosa was Active.

`CN1C(c2csc(-c3cc(N)ccc3O)n2)SC[C@H]1C(=O)O` (mixture of isomers): the Ki result in test [1] is recorded as “Not Active”. Also, the result with Pseudomonas aeruginosa was inactive.

Regarding `CN1C(c2csc(-c3ccc(N)cc3O)n2)SC[C@H]1C(=O)O` (mixture of isomers), the Ki in test [1] (read-out: Ki) came out at 11.3 nM. In addition, the result in the test on Pseudomonas aeruginosa was Active.

For the compound `CN1C(c2csc(-c3ccc(O)cc3O)n2)SC[C@H]1C(=O)O` (mixture of isomers), the Ki in test [1] (read-out: Ki) stood at 6.5 nM. In the test with Pseudomonas aeruginosa, the result was Active.

As for `COc1ccc(F)cc1-c1nc(C2SC[C@@H](C(=O)O)N2C)cs1` (mixture of isomers), in test [1] (read-out: Ki), the Ki was determined as 1440 nM. In addition, the outcome with Pseudomonas aeruginosa was inactive.

As to `CN1[C@@H]([C@H]2CSC(c3ccccc3O)=N2)SC[C@H]1C(=O)O`, the Ki in test [1] (read-out: Ki) was 2.2 nM. Besides, the outcome in the test with Pseudomonas aeruginosa was Active.

Values taken from ChEMBL document CHEMBL3098095, “Synthesis and biological properties of thiazole-analogues of pyochelin, a siderophore of Pseudomonas aeruginosa” (Bioorg Med Chem Lett, 2014).
